# Assay outcomes: PubChem BioAssay, Johns Hopkins Ion Channel Center
# A selection: hits, their analogues and other compounds. The true share with any hit is near 3.5%.
# RGS4 inh: human RGS4 inhibition | 310,000 tested, 0.45% active | AID 463165 | HEK293 M3R/RGS4 inducible, Fluo-4 calcium flux; hits give high values; triggered by carbachol at its EC20 | B-score at 10 µM | P49798;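 active = B-score, a plate-corrected calcium signal, over three deviations above library mean, with baseline fluorescence within five deviations of library mean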;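 also: RGS4 expression induced by doxycycline in cells with stable M3 receptor; B-score is computed from the integrated fluorescence ratio over baseline after carbachol; higher B-score means a larger calcium signal and so more RGS4 inhibition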
# Target sequence (P49798 whole entry, looked up): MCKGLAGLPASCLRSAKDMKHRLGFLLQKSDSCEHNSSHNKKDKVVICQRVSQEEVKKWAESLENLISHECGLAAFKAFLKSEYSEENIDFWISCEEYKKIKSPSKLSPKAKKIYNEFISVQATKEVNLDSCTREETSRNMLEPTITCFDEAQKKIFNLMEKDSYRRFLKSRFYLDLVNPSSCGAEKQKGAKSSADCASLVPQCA
# RGS4 act: potentiators or activators of RGS4. HEK293 M3R/inducible RGS4, carbachol calcium flux Fluo4; hits give low values. B-score at 10 µM. 310,000 tested, 0.92% active. AID 463111;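 active = B-score of the integrated calcium signal more than 4 SD below the library mean, with starting fluorescence not abnormally high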;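 also: negative B-score means reduced calcium response which marks RGS4 activation or potentiation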
#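 test system = HEK293 cells with stable M3R and inducible RGS4 | schedule = recording 10 s baseline at 1 Hz, 100 s post-agonist | technique = Fluo4-AM (2 µM) calcium-flux fluorescence, kinetic read | measure = Agonist-evoked peak-minus-minimum fluorescence over baseline, integrated ratio, B score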
# MrgX1 agonist: agonists of human MrgX1 receptor; Q96LB2; MrgX1-HEK293 cells, Fluo-4 calcium fluorescence, agonist mode; hits give high values; B-score at 10 µM; 310,000 tested, 0.44% active; AID 588627;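 active = calcium response B-score plate-corrected fluorescence ratio at least 3 library SD, with starting fluorescence B-score inside 5 SD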
# Target sequence (Q96LB2 whole entry, looked up): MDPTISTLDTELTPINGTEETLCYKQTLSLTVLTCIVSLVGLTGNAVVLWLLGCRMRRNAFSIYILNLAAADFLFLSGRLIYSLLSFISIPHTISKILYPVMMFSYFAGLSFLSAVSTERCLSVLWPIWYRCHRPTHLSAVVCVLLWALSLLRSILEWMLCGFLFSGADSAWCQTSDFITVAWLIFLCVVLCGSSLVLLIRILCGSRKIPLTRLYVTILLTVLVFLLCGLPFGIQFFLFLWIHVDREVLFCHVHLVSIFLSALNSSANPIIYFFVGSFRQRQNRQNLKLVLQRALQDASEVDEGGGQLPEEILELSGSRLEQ
#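 Material – MrgX1-expressing HEK293 cells · Input – 15,000 cells seeded per well · Dosing – compound as first of three additions · Times – overnight seeding, then 1 h dark dye loading · Measured by – kinetic Fluo-4 NW fluorescence of intracellular calcium · Read-out – B-scored fluorescence response ratio · Benchmarks – positive and negative control wells on each plate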
# MrgX1 antagonist: human MrgX1 receptor antagonism, primary screen; Q96LB2; MRGX1-HEK293 calcium flux, Fluo-4, BAM8-22 antagonism; hits give low values; B-score at 10 µM; 310,000 tested, 1.3% active;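 active = calcium-response B-score plate-corrected more than 3 library SD below zero, starting fluorescence within 5 deviations, no agonist response on first addition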;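 also: peak minus trough fluorescence over baseline after final BAM8-22 challenge near maximal dose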
# MrgX1 PAM: human MrgX1 positive allosteric modulation, primary screen | Q96LB2 | MrgX1-HEK293, Fluo-4 calcium flux, FDSS; hits give high values | B-score at 10 µM | 310,000 tested, 0.63% active;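 active = plate-corrected calcium response at least 3 library SD above typical, normal starting fluorescence, not activating the receptor alone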;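 also: compound read alongside a low EC10 to EC30 dose of BAM8-22 agonist; peak minus trough fluorescence over baseline measured at the second addition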
# MrgX1 antag conf: human MrgX1 receptor antagonism, re-confirmation screen; shares compounds with MrgX1 antagonist; MrgX1-HEK293, BAM8-22 calcium flux, Fluo-4; hits give low values; remaining BAM8-22 calcium response % of control (hits give low values), % at 10 µM; 2,300 tested, 19% active; AID 602420;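 active = remaining agonist calcium response no higher than 100% minus 3 SD of agonist-only control wells, with starting fluorescence near control levels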;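 also: agonist BAM8-22 given at a near maximal EC90 to ECmax level; peak minus minimum fluorescence divided by baseline after agonist addition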
# HEK293 Ca flux: counter-screen for MrgX1 antagonists: effect in parental HEK293 cells; shares compounds with MrgX1 antagonist; Fluo-4 calcium fluorescence, FDSS; fluorescence ratio F(max-min)/F0 at 10 µM; 4,000 tested, 2% active;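 active = duplicate-averaged calcium fluorescence ratio at least three times the standard deviation of buffer wells, a nonspecific response in parental cells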
# HEK293 Ca counter: activity in parental HEK293 cells without MrgX1; shares compounds with MrgX1 antagonist; parental HEK293 calcium flux, Fluo-4 fluorescence ratio; hits give high values; fluorescence ratio F(max-min)/F0 at 10 µM; 4,000 tested, 0.4% active; AID 624114;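 active = calcium fluorescence ratio, averaged over duplicates, at least 3 SD of the buffer-well ratio, meaning a nonspecific response in receptor-free cells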;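 also: untransfected parental HEK293 lacking MrgX1 used as counterscreen for MrgX1 allosteric activators; fluorescence change taken during the second addition on a kinetic imager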
# HEK293 Ca cntr2: MrgX1 activator counter-screen hit in parental HEK293 cells; shares compounds with MrgX1 antagonist; Fluo-4 calcium fluorescence (FDSS); hits give high values; fluorescence ratio F(max-min)/F0 at 10 µM; 4,000 tested, 8.7% active; AID 624115;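 active = calcium fluorescence ratio at least three times the spread of buffer wells, meaning a non-specific response in parental cells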
# Starred values were filed as active, the others as inactive; i = inactive; . = not tested or not shown.
SMILES,RGS4 inh,RGS4 act,MrgX1 agonist,MrgX1 antagonist,MrgX1 PAM,MrgX1 antag conf,HEK293 Ca flux,HEK293 Ca counter,HEK293 Ca cntr2
COc1cccc(OC)c1C(=O)N1CCN(Cc2ccccc2C)CC1,i,i,i,-4.6*,i,i,i,i,i
O=C(OCc1ccc([N+](=O)[O-])cc1)c1cnc(Cl)c(Cl)c1,i,i,i,i,i,.,.,.,.
CCOC(=O)c1cnc(Nc2nc3ccccc3o2)nc1CSc1nnc(C)s1,i,i,i,-5.3*,i,i,i,i,i
CCCNc1c(F)c(F)c2c(C)c3ccccc3nc2c1F,i,-7.5*,i,-6*,i,i,0.36*,i,90*
CC(NC(=O)Cc1ccc(NC2=NC3CS(=O)(=O)CC3S2)cc1)c1ccccc1 (stereo not drawn),i,i,i,i,i,.,.,.,.
CCCCn1c(N)c(N(CCOC)C(=O)COC(=O)CSc2cc(C)c3ccccc3n2)c(=O)[nH]c1=O,i,i,i,i,i,.,.,.,.
CCc1nc2ccc(C(=O)NC3CCC(C)CC3)cc2nc1CC (stereo not drawn),i,i,i,i,i,.,.,.,.
Cc1cccc(N2CCN(C(=O)CCCn3c(=O)c4cccn4c4cccnc43)CC2)c1C,i,i,i,i,i,.,.,.,.
Cc1ccnc(N2CCC(C(=O)Nc3cccc(C(F)(F)F)c3)CC2)n1,i,i,i,-4.8*,i,i,i,i,i
COc1ccc(CN2CCN(Cc3cc4ccccc4o3)CC2CCO)cc1C (stereo not drawn),i,i,i,i,i,.,.,.,.
NS(=O)(=O)c1ccc(CNC(=O)/C=C/c2ccc(Cl)c(Cl)c2)cc1,i,i,i,i,i,.,.,.,.
Cc1ccc(NC(=O)CCN2C(=O)CSC2=O)c(C)c1,i,i,i,-4.6*,i,i,i,i,i
Cc1cccc2[nH]c3c(=O)n(CCN4CCNCC4)cnc3c12,i,i,i,i,i,.,.,.,.
COc1ccc(-c2cc(=O)oc3c(C)c(O)ccc23)cc1,i,i,i,i,i,.,.,.,.
CC(=O)c1ccc(NC(=S)NC(C)c2ccc(Cl)cc2Cl)cc1 (stereo not drawn),i,i,i,-10*,i,i,i,i,i
COc1ccc(C(=O)CC(=O)c2ccccc2)cc1,i,i,i,i,i,.,.,.,.
CC(Oc1ccccc1)C(=O)N=C1SC2CS(=O)(=O)CC2N1Cc1ccccc1 (stereo not drawn),i,i,i,i,i,.,.,.,.
CCOc1ccc(N2CC(C(=O)Nc3ccccc3C(=O)NC3CC3)CC2=O)cc1 (stereo not drawn),i,i,i,i,i,.,.,.,.
CC1(C)CC(=O)C2=C(C1)N=C1SCCC(=O)N1C2c1cccc([N+](=O)[O-])c1 (stereo not drawn),i,i,i,i,i,.,.,.,.
COc1cc2cc3c(N)c(C(=O)Nc4sc(C)c(C)c4C#N)sc3nc2cc1OC,i,i,i,-6.2*,i,74%*,i,i,i
Cc1cccc(-c2nc(CSCC(=O)N3CCN(c4ccccn4)CC3)c(C)o2)c1,i,i,i,-8*,i,58%*,i,i,i
N=c1c(S(=O)(=O)c2ccc(Br)cc2)cc2c(=O)n3ccccc3nc2n1Cc1ccco1,i,i,i,-4.6*,i,82%*,i,i,i
CCOC(=O)NC(NC(=O)OCC)C(=O)c1ccc(F)cc1,i,i,i,-5.1*,i,i,i,i,i
CSc1n[nH]c2nc3c(c(=O)n12)C1(CCCC1)Cc1ccccc1-3,i,i,i,-5.4*,i,i,i,i,i
CN(CC(=O)Nc1cccc(F)c1)C(=O)CN1C(=O)C2CC=CCC2C1=O (stereo not drawn),i,i,i,i,i,.,.,.,.
SMILES,RGS4 inh,RGS4 act,MrgX1 agonist,MrgX1 antagonist,MrgX1 PAM,MrgX1 antag conf,HEK293 Ca flux,HEK293 Ca counter,HEK293 Ca cntr2
O=C(O)c1ccc(NC2=C(Cl)C(=O)c3ccccc3C2=O)cc1,i,-7.3*,i,-18*,i,14%*,i,i,i
O=C(NC1CCOCC1)C1CCC(=O)N(Cc2ccc(Cl)cc2)C1 (stereo not drawn),i,i,i,i,i,.,.,.,.
Cn1cc(Cl)c(C(=O)OCC(=O)c2ccccc2)n1,i,i,i,i,i,.,.,.,.
COc1ccc(NC(=O)Cn2nnc(-c3ccccc3NC(=O)c3cccs3)n2)cc1,i,i,i,-7*,i,i,i,i,i
Cc1cc(/C=C2\SC(=S)N(C)C2=O)c(C)n1-c1ccc(O)cc1,i,i,i,-11*,i,i,i,i,i
COc1ccc2nc(-c3ccc(F)cc3)sc2c1,i,i,i,-4.6*,i,i,i,i,i
Cc1ccc2nc(COc3ccc(Cl)cc3)cc(=O)n2c1,i,i,i,i,i,.,.,.,.
O=C(Nc1cccc(F)c1)Nc1cccc(Cl)c1,i,i,i,-5.1*,i,65%*,i,i,i
C/C(CC(=O)Nc1ccc(N(C)C)cc1)=N\NC(=O)c1ccc([N+](=O)[O-])cc1,i,i,i,i,i,.,.,.,.
Cc1ncc(CO)c(/C=N/NC(=O)c2cc(Br)ccc2O)c1O,i,i,i,i,i,.,.,.,.
Cc1nonc1C1CCCN1C(=O)c1cc(COc2ccc(F)cc2Cl)on1 (stereo not drawn),i,i,i,-8.8*,i,i,i,i,i
Cn1cc(/C=C2\SC(=S)N(NC(=O)c3ccccc3Cl)C2=O)c2ccccc21,.,.,i,i,i,.,.,.,.
Oc1ccc(C(=S)N2CCCCC2)cc1,i,i,i,-4.8*,i,i,i,i,i
Cc1cccc(S(=O)Cc2ccc(C(=O)N3CCN(C(=O)c4ccco4)CC3)o2)c1 (stereo not drawn),i,i,i,i,i,.,.,.,.
CCCCC1C(=O)CC[C@H]2[C@@H]1CC(=O)[C@@H]2C/C=C\CCCC(=O)O (stereo partly drawn),i,i,i,i,i,.,.,.,.
CN(C)C/C=C(\c1ccc(Br)cc1)c1cccnc1,.,.,i,-4.9*,i,i,i,i,i
